Measured values reported in article PMC5812400 (ESMO Open, 2018).
Where “and” joins values, the source holds several entries; their conditions need not be identical. Equal entries are not always repeated.

Experiments:
Type in all cases: in vivo, human
[1] = Plasma PK of TAK-228 4 mg in single-agent QD PK run-in; conditions: for AUC(0-inf) / Cmax: geometric mean (%CV)
Procedure, shortened: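 Run-in ≤14 days before cycle 1. Three visits ≥48 h apart, each a 4 mg oral dose: unmilled fasted, milled after high-fat breakfast, milled fasted. No proton pump inhibitor within 5 days or H2 antagonist within 24 h. LC-MS/MS validated over 1–1000 ng/mL. ANOVA on log Cmax and AUC (treatment fixed, patient random); geometric mean ratios with 90% CI.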

[2] = system: advanced non-haematological malignancies; assay: Tumour response
Procedure, shortened: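 Response assessed by RECIST 1.1 on contrast CT or MRI of chest, abdomen and pelvis; bone scans allowed for bone metastases. Same modality kept per patient. Baseline scan within 4 weeks before first dose, then cycle 3 day 1 and every two cycles until end of study or discontinuation. ORR = CR+PR; clinical benefit = CR+PR+SD, and CR+PR+SD ≥6 months.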

[3] = Plasma PK of milled TAK-228 in TAK-228+P and TAK-228 QW arms, LC-MS/MS; conditions: for Cmax / Tmax / AUC(0-t) / AUC(0-inf) / Vd/F / half-life: human, plasma, oral
Procedure, shortened: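 Milled capsules given fasted. Combination arm sampled on cycle 1 day 2, the first dosing day, ~24 h after IV taxane 80 mg/m2; QW arm sampled on cycle 1 day 1. LC-MS/MS validated over 1–1000 ng/mL. PK parameters summarised descriptively (geometric/arithmetic means, medians, CV).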

[4] = human, plasma, oral, 4 mg, 4 mg milled, fed (high-fat breakfast)

CC(C)n1nc(-c2ccc3oc(N)nc3c2)c2c(N)ncnc21 [TAK-228, Sapanisertib]
AUC(0-inf) ([1]; human, plasma, oral, 4 mg, 4 mg milled, fasted): 369 ng·h/mL
AUC(0-inf) [1, 4]: 383 ng·h/mL
Cmax [1, 4]: 21.6 ng/mL
Cmax ([1]; human, plasma, oral, 4 mg, 4 mg unmilled, fasted): 34 ng/mL
Tmax ([1]; human, plasma, oral, 4 mg, Tmax, median (range), 4 mg milled, fed (high-fat breakfast)): 6 h
Reduction in geometric mean Cmax, fed versus fasted ([1]; milled 4 mg, high-fat breakfast vs empty stomach): ~ 40% and 40%
Best overall response: CR ([2]; QD 3 mg (n=11)): 0 n (%)
Best overall response: PD ([2]; QD 3 mg (n=11)): 3 (27) n (%)
Best overall response: PR ([2]; QD 3 mg (n=11)): 1 (9) n (%)
Best overall response: SD (<6 months) ([2]; QD 3 mg (n=11)): 3 (27) n (%)
Best overall response: SD (≥6 months) ([2]; QD 3 mg (n=11)): 3 (27) n (%)
Clinical benefit rate CR+PR + SD ([2]; QD 3 mg (n=11)): 7 (64) n (%)
Clinical benefit rate CR+PR + SD ≥6 months ([2]; QD 3 mg (n=11)): 4 (36) n (%)
Objective response rate (CR+PR) ([2]; QD 3 mg (n=11)): 1 (9) n (%)
Best overall response: CR ([2]; QD 4 mg (n=6)): 0 n (%)
Best overall response: PD ([2]; QD 4 mg (n=6)): 3 (50) n (%)
Best overall response: PR ([2]; QD 4 mg (n=6)): 1 (17) n (%)
Best overall response: SD (<6 months) ([2]; QD 4 mg (n=6)): 0 n (%)
Best overall response: SD (≥6 months) ([2]; QD 4 mg (n=6)): 1 (17) n (%)
Clinical benefit rate CR+PR + SD ([2]; QD 4 mg (n=6)): 2 (33) n (%)
Clinical benefit rate CR+PR + SD ≥6 months ([2]; QD 4 mg (n=6)): 2 (33) n (%)
Objective response rate (CR+PR) ([2]; QD 4 mg (n=6)): 1 (17) n (%)
Best overall response: CR ([2]; QD Total (n=17)): 0 n (%)
Best overall response: PD ([2]; QD Total (n=17)): 6 (35) n (%)
Best overall response: PR ([2]; QD Total (n=17)): 2 (12) n (%)
Best overall response: SD (<6 months) ([2]; QD Total (n=17)): 3 (18) n (%)
Best overall response: SD (≥6 months) ([2]; QD Total (n=17)): 4 (24) n (%)
Clinical benefit rate CR+PR + SD ([2]; QD Total (n=17)): 9 (53) n (%)
Clinical benefit rate CR+PR + SD ≥6 months ([2]; QD Total (n=17)): 6 (35) n (%)
Objective response rate (CR+PR) ([2]; QD Total (n=17)): 2 (12) n (%)
Objective response rate (ORR) ([2]; QD arm): 12%
Overall clinical benefit rate (CR+PR + SD) ([2]; QD arm (9/17 patients)): 52.9%
Best overall response: CR ([2]; QW 20 mg (n=7)): 0 n (%)
Best overall response: PD ([2]; QW 20 mg (n=7)): 3 (43) n (%)
Best overall response: PR ([2]; QW 20 mg (n=7)): 0 n (%)
Best overall response: SD (<6 months) ([2]; QW 20 mg (n=7)): 3 (43) n (%)
Best overall response: SD (≥6 months) ([2]; QW 20 mg (n=7)): 0 n (%)
Clinical benefit rate CR+PR + SD ([2]; QW 20 mg (n=7)): 3 (43) n (%)
Clinical benefit rate CR+PR + SD ≥6 months ([2]; QW 20 mg (n=7)): 0 n (%)
Objective response rate (CR+PR) ([2]; QW 20 mg (n=7)): 0 n (%)
Best overall response: CR ([2]; QW 30 mg (n=13)): 0 n (%)
Best overall response: PD ([2]; QW 30 mg (n=13)): 3 (23) n (%)
Best overall response: PR ([2]; QW 30 mg (n=13)): 0 n (%)
Best overall response: SD (<6 months) ([2]; QW 30 mg (n=13)): 5 (39) n (%)
Best overall response: SD (≥6 months) ([2]; QW 30 mg (n=13)): 1 (8) n (%)
Clinical benefit rate CR+PR + SD ([2]; QW 30 mg (n=13)): 6 (46) n (%)
Clinical benefit rate CR+PR + SD ≥6 months ([2]; QW 30 mg (n=13)): 1 (8) n (%)
Objective response rate (CR+PR) ([2]; QW 30 mg (n=13)): 0 n (%)
Best overall response: CR ([2]; QW Total (n=20)): 0 n (%)
Best overall response: PD ([2]; QW Total (n=20)): 6 (30) n (%)
Best overall response: PR ([2]; QW Total (n=20)): 0 n (%)
Best overall response: SD (<6 months) ([2]; QW Total (n=20)): 8 (40) n (%)
Best overall response: SD (≥6 months) ([2]; QW Total (n=20)): 1 (5) n (%)
Clinical benefit rate CR+PR + SD ([2]; QW Total (n=20)): 9 (45) n (%)
Clinical benefit rate CR+PR + SD ≥6 months ([2]; QW Total (n=20)): 1 (5) n (%)
Objective response rate (CR+PR) ([2]; QW Total (n=20)): 0 n (%)
Objective response rate (ORR) ([2]; QW arm): 0%
Overall clinical benefit rate (CR+PR + SD) ([2]; QW arm (9/20 patients)): 45%
CL/F, geometric mean (CV) ([3]; QW 20 mg (n=7)): 15.1 (46) L/hour
CL/F, geometric mean (CV) ([3]; QW 30 mg (n=13)): 18.3 (63) L/hour
Effect of paclitaxel administered 24 hours before TAK-228 on TAK-228 PK ([3]; combination arm vs QD arm (4 mg, milled, fasted)): no clinically meaningful effects
Cmax ([3]; 4 mg): 28.5 ng/mL
Tmax ([3]; 4 mg): 2.2 h
AUC(0-t) ([3]; 6 mg): 244 ng·h/mL
AUC(0-inf) ([3]; 20 mg): 1330 ng·h/mL
AUC(0-t) ([3]; 20 mg): 1240 ng·h/mL
Cmax ([3]; 20 mg): 209 ng/mL
Vd/F ([3]; 20 mg): 125 L
half-life ([3]; 20 mg): 6.1 h
AUC(0-inf) ([3]; 30 mg): 1640 ng·h/mL
AUC(0-t) ([3]; 30 mg): 1530 ng·h/mL
Cmax ([3]; 30 mg): 235 ng/mL
Tmax ([3]; 30 mg): 1 h
Vd/F ([3]; 30 mg): 155 L
half-life ([3]; 30 mg): 6 h
